5 compounds from ChEMBL document CHEMBL1817627, “Synergy-directed fractionation of botanical medicines: a case study with goldenseal (Hydrastis canadensis)” (2011) can be followed below.

The source made the active and inactive calls. No cut-off for these calls is given here.

The subject of assay [1] is Staphylococcus aureus. Description: Inhibition of Staphylococcus aureus K1758 NorA mutant assessed as inhibition of ethidium bromide efflux by measuring increase in fluorescence at 100 uM after 300 secs.
The target of assay [2] is T1, Quinolone resistance protein NorA (Staphylococcus aureus) (UniProt P0A0J7).
T1 sequence (whole entry): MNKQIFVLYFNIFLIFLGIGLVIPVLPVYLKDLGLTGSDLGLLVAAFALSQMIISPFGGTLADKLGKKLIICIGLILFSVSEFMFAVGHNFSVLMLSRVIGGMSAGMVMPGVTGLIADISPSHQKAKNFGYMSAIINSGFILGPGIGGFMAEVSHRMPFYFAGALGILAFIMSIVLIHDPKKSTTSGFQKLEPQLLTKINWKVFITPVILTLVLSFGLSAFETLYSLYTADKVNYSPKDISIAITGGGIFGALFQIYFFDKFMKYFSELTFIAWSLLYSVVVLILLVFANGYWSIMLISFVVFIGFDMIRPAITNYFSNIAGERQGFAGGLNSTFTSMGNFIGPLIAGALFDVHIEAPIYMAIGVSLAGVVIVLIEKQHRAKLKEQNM
The experiment in a line: Inhibition of wild type Staphylococcus aureus NCTC8325-4 NorA assessed as time taken to inhibit ethidium bromide efflux by measuring fluorescence at 100 uM relative to control. In short, it runs like this:
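Cells grown in Mueller-Hinton broth to OD600 0.74, then loaded with ethidium bromide (25 μM) plus CCCP (100 μM) for 20 min at 20 °C with shaking. Diluted to OD600 0.40, pelleted and held on ice. Resuspended in fresh broth with 10% DMSO final and treatment at 100 μM final; CCCP is the control. Fluorescence (ex 530, em 600 nm) read every second for 300 s. Two-factor ANOVA versus vehicle at t = 300 s.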

Assay [3] deals with Staphylococcus aureus. The experiment in a line: Antimicrobial activity against NorA efflux pump overexpressing Staphylococcus aureus K2378. The class given is functional. In short, it runs like this:
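S. aureus K2378 (norA overexpressing); single colony grown to log phase in Mueller-Hinton broth, adjusted by OD600 to 1.0×10^5 CFU/mL final; broth microdilution per CLSI in broth with 2% DMSO; triplicate wells plus bacteria-free background wells; OD600 read after 20 hrs at 37 °C; MIC = concentration with no significant difference (ANOVA) from vehicle control.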

Assay [4] deals with Staphylococcus aureus. Description: Antimicrobial activity against Staphylococcus aureus. The class given is functional. In short, it runs like this: (§1)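 Broth microdilution MIC per CLSI guidelines. Single-colony S. aureus inoculum grown to log phase in Mueller-Hinton broth, adjusted by OD600 to 1.0×10^5 CFU/mL final. Medium contains 2% DMSO (vehicle, negative control); reserpine is the positive control. Triplicate wells, with bacteria-free wells for background subtraction. OD600 read after 20 hrs at 37 °C.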

Assay [5] has as its system Staphylococcus aureus. Description: Antimicrobial activity against wild-type Staphylococcus aureus NCTC8325-4. The format is functional. In short, it runs like this:
as §1

Regarding `COc1c(C)c(O)c2c(=O)cc(-c3ccc(O)cc3)oc2c1C`, in the assay on Staphylococcus aureus [1], the inhibition result was “inactive”. The TIME in assay [2] turned out to be 0.0833 h.

`COc1cc(O)c2c(=O)cc(-c3ccc(O)cc3)oc2c1C`: in the assay on Staphylococcus aureus [1], the inhibition result is “inactive”. The TIME in assay [2] was determined as 0.0833 h.

For `N#CC(C#N)=NNc1cccc(Cl)c1`, in the assay on Staphylococcus aureus [1], the inhibition entry was “inactive”. Also, the TIME in assay [2] stood at 0.0833 h.

Consider `COc1cc2oc(-c3ccc(O)cc3)cc(=O)c2c(O)c1C` [8-DEMETHYLSIDEROXYLIN], for which, in the assay on Staphylococcus aureus [1], the inhibition result was “inactive”. Further, in the assay with Staphylococcus aureus [3], the minimum inhibitory concentration (MIC) (commonly the lowest concentration found to suppress growth) was greater than 300 µg/mL. Further, the TIME in assay [2] is 0.0833 h.

Take `COc1ccc2cc3[n+](cc2c1OC)CCc1cc2c(cc1-3)OCO2` [BERBERINE]: the minimal inhibitory concentration (MIC) against Staphylococcus aureus [4] came to 150 µg/mL; against Staphylococcus aureus [3], 300 µg/mL; against Staphylococcus aureus [5], 150 µg/mL.
